“Also recorded” adds a separate entry of the source.
Experiments:
[1] = system: RBL cells; assay: Inhibition of allergen-induced RBL mast cell degranulation; assay type: cell-based, rat; details: equimolar IgE^DNP and IgE^dansyl; 500 nM HtTA [dansyl2NF2]
[2] = target: IgE; details: read-out: Kd for IgE (nucleotide-binding site ligand); cited from earlier work
[3] = system: IgE^dansyl; assay: Fluorescence quenching assay, hapten binding to IgE^dansyl; details: dansyl-IgE^dansyl versus NF-IgE^DNP
How it was run: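 Monovalent hapten titrated into 10 nM IgE in PBS. Binding read as quenching of IgE tryptophan fluorescence at 335 nm, which occurs only when hapten and IgE are in proximity (<10 nm). Monovalent binding constants were derived from the quenching. At least triplicate.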

| difference in affinity between dansyl-IgE^dansyl and NF-IgE^DNP pairs [3] [fold] | Compound | inhibition of HtTA [dansyl2NF2]-induced degranulation [1] | Kd [2] [µM] |
| --- | --- | --- | --- |
| – | O=C(O)CCCc1c[nH]c2ccccc12 [IBA, indole-3-butyric acid] | did not inhibit degranulation; also recorded: no inhibition of mast cell degranulation was observed | 4.5 ± 0.6 |
| 760 | dansyl | – | – |

Reference: article PMC3913000 (Nature chemical biology, 2013)
